Inconclusive results are not listed. Activity calls are given as the source filed them.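 How the source made its calls, unless noted: active means viability at or below 27.92% in each of two runs, the all-compound median minus 4 SD; inconclusive means no clear call, values can overlap the other calls; inactive means the rest.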
Key:
[1] = OD615 S. cerevisiae growth inhibition, permissive medium, pilot counter-assay, permissive growth control for S. cerevisiae lifespan shortening project (AID 705;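 active means growth inhibition above 25% in both replicates, a cutoff set 3 SD above the mean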); conditions: OD615, 24 h, at 10 µM, stronger effect = higher value
Procedure, shortened: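 System: S. cerevisiae with engineered DeaD lifespan system / Measured by: absorbance (optical density) at 615 nm / Read-out: reduction in yeast growth (OD615) / Times: 4 h cell pre-growth, 24 h exposure at 30 °C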

[2] = Restrictive medium S. cerevisiae growth inhibition, OD615, pilot screen of yeast lifespan reduction project, restrictive growth control (AID 706;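 active means growth inhibition above a set limit, 3 SD over mean compound inhibition, in both replicates, cut at about 43% in these data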;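 further: modified DeaD lifespan yeast strain shifted to restrictive glucose medium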); conditions: OD615, 48 h, at 10 µM, stronger effect = higher value
Procedure, shortened: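 System: Engineered S. cerevisiae DeaD strain | Buffer or medium: Glucose-based CSMM-D restrictive medium | Schedule: 4 h pre-incubation, 48 h exposure at 30 °C | Technique: Optical density at 615 nm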

[3] = viability gain of MRP-1-high H69AR cells under doxorubicin, pilot screen, MRP-1 activator project, CellTiter-Glo, duplicate (AID 807;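 active means viability increase at or above a cutoff of the median across tested compounds plus 3 SD, cut at about 8.5% in these data, passing the limit was not always enough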;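 further: compound pretreatment 18-22 h then 72 h combined with doxorubicin; 0% = doxorubicin alone and 100% = vehicle without doxorubicin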); conditions: H69AR viability with doxorubicin, CellTiter-Glo luminescence; at 10 µM; stronger effect = higher value
[4] = growth suppression of beta-catenin knockout HCT116, pilot screen, human colon tumor cells (AID 823;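 active means cell viability at or below a set limit in both duplicate runs, the limit being the all-compound median minus 4 SD, cut at about 23% in these data, passing the limit was not always enough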;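 further: 0% = wells killed by 20 µM Hyamine and 100% = untreated DMSO cell wells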); conditions: CellTiter-Glo, 60 h, at 10 µM, stronger effect = lower value
[5] = growth suppression of PTEN-deleted HCT116, pilot screen, cell-based, HCT116 clonal line, CellTiter-Glo (AID 824); conditions: 60 h, at 10 µM, stronger effect = lower value;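 further: 0% = 20 µM Hyamine control and 100% = vehicle cell control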
[6] = inhibitors of the yeast RAM network, pilot screen, dse1pr::URA3 reporter, 5-FOA selection (AID 869;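 active means inhibition over a set limit, the all-compound mean plus 3 SD, in both replicate runs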;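 further: 0% = DMSO wells with no growth and 100% = 10 µM 1-NA-PP1 with full growth; RAM network block rescues cells from 5-FOA so hits raise OD615 growth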); conditions: S. cerevisiae dse1pr::URA3 5-FOA growth, OD615, 2 d; at 10 µM; stronger effect = higher value; strain carries analog-sensitive mutant Cbk1 kinase
[7] = RAM signaling pathway blockade in yeast – S. cerevisiae, Pdr1DBD-CYC8 efflux-inhibited sensitized strain, primary screen (AID 1298;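 active means RAM network inhibition above 8.4% in each of two replicates, 3 SD over the compound average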;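 further: 0% = DMSO untreated cells without growth and 100% = 10 µM 1-NA-PP1 full growth; higher means more yeast growth rescued from 5-FOA killing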); conditions: S. cerevisiae cbk1-as DSE1-URA3 strain, 5-FOA growth OD615, 2 d; at 50 µM; stronger effect = higher value

Cc1ccc(S(=O)(=O)Cc2ccc(C(=O)N3CCCCCC3)o2)cc1
inactive: growth inhibition [1] -10.6% | growth inhibition [2] -22.4% | viability increase [3] -1.93% | viability [4] 98.8% | viability [5] 96.2% | inhibition [6] 1.73% | RAM network inhibition [7] 8.33%

CC(=O)Nc1ccc(S(=O)(=O)N2CCN(c3nc(NC4CCCC4)c4ccccc4n3)CC2)cc1
inactive: growth inhibition [1] 0.72% | growth inhibition [2] -1.39% | viability increase [3] -8.11% | inhibition [6] 1.15% | RAM network inhibition [7] 3.62%
active: viability [4] 1.42% | viability [5] 1.7%

COc1ccc(-c2nnc3ccc(SCC(=O)N4CCCC4)nn23)cc1
inactive: growth inhibition [1] 3.94% | growth inhibition [2] 1.08% | viability increase [3] -4.23% | viability [4] 101% | viability [5] 99.5% | inhibition [6] 1.44% | RAM network inhibition [7] 0.16%

COc1ccc(-n2ncc3c(N4CCCCC4)ncnc32)cc1
inactive: growth inhibition [1] -12.2% | growth inhibition [2] 0.385% | viability increase [3] -3.57% | viability [4] 67.8% | viability [5] 57.1% | inhibition [6] 1.78% | RAM network inhibition [7] -1.99%

CCOCCCNC(=O)C(NC(=O)CNC(C)=O)c1ccc(Cl)cc1 (stereo unspecified)
inactive: growth inhibition [1] -10.1% | growth inhibition [2] -12.2% | viability increase [3] -0.33% | viability [4] 102% | viability [5] 101% | inhibition [6] 2.1% | RAM network inhibition [7] 2.91%

COc1cc(NC(=O)C2CCCC2)c(OC)cc1Cl
inactive: growth inhibition [1] -8.4% | growth inhibition [2] -12% | viability increase [3] -3.09% | viability [4] 81.9% | viability [5] 78.4% | inhibition [6] 1.02% | RAM network inhibition [7] -0.72%

O=C(OCC(=O)N1CCN(C(=O)c2ccco2)CC1)c1sc2ccccc2c1Cl
inactive: growth inhibition [1] -14.3% | growth inhibition [2] -20.1% | viability increase [3] -2.74% | viability [4] 96.3% | viability [5] 102% | inhibition [6] 0.845% | RAM network inhibition [7] 5.57%

COc1ccc(NC(=O)c2cc3c(=O)n(C)c4ccccc4c3n2C)cc1OC
inactive: growth inhibition [1] -0.735% | growth inhibition [2] -6.07% | viability increase [3] -5.17% | viability [4] 93.8% | viability [5] 80.9% | inhibition [6] 2.05% | RAM network inhibition [7] 5.74%

COc1ccc(-n2nnc3c(=O)n(CC(=O)N4CCCCC4)cnc32)cc1
inactive: growth inhibition [1] -0.235% | growth inhibition [2] 4.3% | viability increase [3] -0.73% | viability [4] 96.1% | viability [5] 94.6% | inhibition [6] 0.975% | RAM network inhibition [7] -0.05%

Cn1c2c(c(=O)n(C)c1=O)C(c1cc3c(cc1Br)OCO3)CC(=O)N2 (stereo unspecified)
inactive: growth inhibition [1] -4.86% | growth inhibition [2] -4.15% | viability increase [3] -0.66% | viability [4] 105% | viability [5] 99% | inhibition [6] -0.625% | RAM network inhibition [7] 4.1%

CCCn1c(CN2CCCCC2CC)nc2c1c(=O)n(C)c(=O)n2C (stereo unspecified)
inactive: growth inhibition [1] -3.98% | growth inhibition [2] -17.3% | viability increase [3] 0.61% | viability [4] 93.9% | viability [5] 90.4% | inhibition [6] 0.045% | RAM network inhibition [7] 4.81%

Cc1nnc(NC(=O)CSc2nnc(Cc3cccn3C)n2C)s1
inactive: growth inhibition [1] -3.1% | growth inhibition [2] 24.4% | viability increase [3] -0.3% | viability [4] 98.8% | viability [5] 104% | inhibition [6] 0.91% | RAM network inhibition [7] 1.93%

Cc1csc(=NC(=O)c2ccccc2)n1Cc1ccco1
inactive: growth inhibition [1] -16.8% | growth inhibition [2] -36% | viability increase [3] -2.24% | viability [4] 87.9% | viability [5] 89.9% | inhibition [6] 1.38% | RAM network inhibition [7] 3.14%

CCC(C)NC(=O)c1cc(-c2ccccc2O)on1 (stereo unspecified)
inactive: growth inhibition [1] -10.7% | growth inhibition [2] -4.76% | viability increase [3] -1.23% | viability [4] 94% | viability [5] 86.2% | inhibition [6] 1.73% | RAM network inhibition [7] 2.61%

O=C(NCCC1=CCCCC1)C1CCN(c2nnc(-n3cccc3)s2)CC1
inactive: growth inhibition [1] 3.32% | growth inhibition [2] 4.32% | viability increase [3] -0.38% | viability [4] 85.2% | viability [5] 82.2% | inhibition [6] 2.42% | RAM network inhibition [7] 1.13%

O=C1c2cccnc2C(=O)N1Cc1ccccc1
inactive: growth inhibition [1] -1.31% | growth inhibition [2] -3.01% | viability increase [3] -0.58% | viability [4] 101% | viability [5] 101% | inhibition [6] 0.015% | RAM network inhibition [7] 0.79%

O=C(c1ccco1)N1CCN(C(=O)c2oc(=O)c3ccccc3c2-c2ccccc2)CC1
inactive: growth inhibition [1] -6.24% | growth inhibition [2] -4.58% | viability increase [3] -1.47% | viability [4] 105% | viability [5] 98.5% | inhibition [6] 0.68% | RAM network inhibition [7] 3.83%

O=c1[nH]c(=S)[nH]nc1Cc1ccccc1
inactive: growth inhibition [1] -10% | growth inhibition [2] 13.4% | viability increase [3] -0.79% | viability [4] 101% | viability [5] 98.2% | inhibition [6] 0.12% | RAM network inhibition [7] 6.46%

COc1cc(S(=O)(=O)NCc2ccc3c(c2)OCO3)ccc1Cl
inactive: growth inhibition [1] -10.5% | growth inhibition [2] -15.1% | viability increase [3] -2.38% | viability [4] 97.3% | viability [5] 95.5% | inhibition [6] 1.69% | RAM network inhibition [7] 0.82%

Cc1c(C#N)c2ncn(Cc3ccccc3)c(=O)c2n1-c1ccccc1
inactive: growth inhibition [1] -19.7% | growth inhibition [2] -0.37% | viability increase [3] -3.74% | viability [4] 81.1% | viability [5] 83.8% | inhibition [6] 0.47% | RAM network inhibition [7] 4.19%

CCOC(=O)c1sc(NC(=O)c2ccc3ncsc3c2)nc1C
inactive: growth inhibition [1] -5.17% | growth inhibition [2] 0.14% | viability increase [3] -2.47% | viability [4] 84.2% | viability [5] 82.8% | inhibition [6] 2.75% | RAM network inhibition [7] 5.36%

O=S(=O)(c1ccc(Oc2ccc(S(=O)(=O)N3CCOCC3)cc2)cc1)N1CCOCC1
inactive: growth inhibition [1] -21.5% | growth inhibition [2] -21.2% | viability increase [3] -1.32% | viability [4] 82.7% | viability [5] 87.6% | inhibition [6] 4.01% | RAM network inhibition [7] 4.04%

CCC(CC)C(=O)N1c2ccc(F)cc2CCC1C (stereo unspecified)
inactive: growth inhibition [1] -16.6% | growth inhibition [2] -10.7% | viability increase [3] -0.23% | viability [4] 95.3% | viability [5] 93.9% | inhibition [6] 1.31% | RAM network inhibition [7] 1.96%

Cc1nc(C)c(C(=O)Nc2cccc(C)c2C)o1
inactive: growth inhibition [1] -5.6% | growth inhibition [2] -15.8% | viability increase [3] -3.05% | viability [4] 109% | viability [5] 90.1% | inhibition [6] 3.58% | RAM network inhibition [7] 1.53%

COc1cc(OC)cc(C(=O)OCn2nnc3ccccc3c2=O)c1
inactive: growth inhibition [1] -9.62% | growth inhibition [2] -4.46% | viability increase [3] -0.87% | viability [4] 101% | viability [5] 96.1% | inhibition [6] 1.33% | RAM network inhibition [7] 7.22%

Cc1cccc(C)c1Nc1nc2ccccc2o1
inactive: growth inhibition [1] -7.32% | growth inhibition [2] 11.5% | viability increase [3] -0.76% | viability [4] 93.3% | viability [5] 94.3% | inhibition [6] 1.97% | RAM network inhibition [7] -0.32%

COc1ccc(-c2ccc(=O)n(CC(=O)N3CCN(c4ccccc4OC)CC3)n2)cc1
inactive: growth inhibition [1] -4.48% | growth inhibition [2] 12% | viability increase [3] 2.33% | viability [4] 89.7% | viability [5] 92.9% | inhibition [6] 1.15% | RAM network inhibition [7] 7.61%

CC(=O)Nc1nc2ccccc2n1CCN(C)C
inactive: growth inhibition [1] -5.31% | growth inhibition [2] -3.15% | viability increase [3] -0.15% | viability [4] 99.3% | viability [5] 103% | inhibition [6] 2.95% | RAM network inhibition [7] 7.04%

CCN1CCc2c(sc(NC(=O)c3ccc(S(=O)(=O)N4CCOCC4)cc3)c2C(N)=O)C1
inactive: growth inhibition [1] -2.02% | growth inhibition [2] -1.51% | viability increase [3] -2.7% | viability [4] 86.8% | viability [5] 87.2% | inhibition [6] 1.45% | RAM network inhibition [7] 0.16%

O=C(CCCC1=NS(=O)(=O)c2ccccc2N1)N1CCN(c2ccc(Cl)cc2)CC1
inactive: growth inhibition [1] -17.7% | growth inhibition [2] -0.86% | viability increase [3] -0.04% | viability [4] 91.7% | viability [5] 78.3% | inhibition [6] 0.37% | RAM network inhibition [7] 0.9%

CCCCn1nc(NC(=O)c2cccs2)c2cc3ccccc3nc21
inactive: growth inhibition [1] -22.7% | growth inhibition [2] -8.93% | viability increase [3] 1.45% | viability [4] 54.6% | viability [5] 48.3% | inhibition [6] 0.55% | RAM network inhibition [7] 4.61%

CN(C)c1ccc(C(=O)Nc2nc3c(s2)CCCC3)cc1
inactive: growth inhibition [1] 9.25% | growth inhibition [2] -3.03% | viability increase [3] -0.42% | viability [4] 69.7% | viability [5] 72.4% | inhibition [6] 0.905% | RAM network inhibition [7] 1.19%

O=S(=O)(CCc1nnc(-c2ccccc2)o1)c1ccc2ccccc2c1
inactive: growth inhibition [1] -16.3% | growth inhibition [2] -6.19% | viability increase [3] -1.86% | viability [4] 89.8% | viability [5] 91.8% | inhibition [6] 1.96% | RAM network inhibition [7] 10.4%

Reference: PubChem BioAssay
